Results: EPA's CvTdb concentration-time database

Tests used:
[1] = tested on: Mouse; test: concentration in plasma after dosing; settings: 0.25 h; dosed: 2-Hydroxy-4-methoxybenzophenone; 500 mg/kg; oral; Female; B6C3F1
[2] = tested on: Rat; test: concentration in plasma after dosing; settings: dosed: 2-Hydroxy-4-methoxybenzophenone, 250 mg/kg, oral, Female, F344
[3] = tested on: Mouse; test: concentration in plasma after dosing; settings: 10 min; dosed: 2-Hydroxy-4-methoxybenzophenone; 500 mg/kg; oral; Male; B6C3F1
[4] = tested on: Rat; test: concentration in plasma after dosing; settings: 0.25 h; dosed: 2-Hydroxy-4-methoxybenzophenone; 500 mg/kg; oral; Male; F344
[5] = tested on: Mouse; test: concentration in plasma after dosing; settings: 10 min; dosed: 2-Hydroxy-4-methoxybenzophenone; 50 mg/kg; iv; Female; B6C3F1
[6] = tested on: Rat; test: concentration in plasma after dosing; settings: dosed: 2-Hydroxy-4-methoxybenzophenone, 100 mg/kg, oral, Female, F344
[7] = tested on: Mouse; test: concentration in plasma after dosing; settings: 10 min; dosed: 2-Hydroxy-4-methoxybenzophenone; 50 mg/kg; iv; Female; B6C3F1; remark: listed apart in the source
[8] = tested on: Mouse; test: concentration in plasma after dosing; settings: 0.25 h; dosed: 2-Hydroxy-4-methoxybenzophenone; 250 mg/kg; oral; Male; B6C3F1
[9] = tested on: Rat; test: concentration in plasma after dosing; settings: dosed: 2-Hydroxy-4-methoxybenzophenone, 500 mg/kg, oral, Female, F344
[10] = tested on: Mouse; test: concentration in plasma after dosing; settings: 0.25 h; dosed: 2-Hydroxy-4-methoxybenzophenone; 500 mg/kg; oral; Male; B6C3F1
[11] = tested on: Rat; test: concentration in plasma after dosing; settings: 10 min; dosed: Nitrite; 40 mg/kg; oral; Female; F344
[12] = tested on: Rat; test: concentration in plasma after dosing; settings: 5 min; dosed: Nitrite; 80 mg/kg; oral; Female; F344
[13] = tested on: Rat; test: concentration in plasma after dosing; settings: dosed: Nitrite, 20 mg/kg, iv, Male, F344
[14] = tested on: Rat; test: concentration in plasma after dosing; settings: 2 min; dosed: Nitrite; 80 mg/kg; oral; Female; F344
[15] = tested on: Rat; test: concentration in plasma after dosing; settings: 10 min; dosed: Nitrite; 80 mg/kg; oral; Female; F344
[16] = tested on: Rat; test: concentration in plasma after dosing; settings: dosed: Nitrite, 80 mg/kg, oral, Female, F344
[17] = tested on: Rat; test: concentration in liver after dosing; settings: 6 h; dosed: Fluorotelomer alcohol 8+2; 80 mg/kg; oral; Female; Harlan Sprague Dawley
[18] = tested on: Rat; test: concentration in brain after dosing; settings: 24 h; dosed: Perfluorooctanoic acid; 12 mg/kg; oral; Male; Harlan Sprague Dawley
[19] = tested on: Rat; test: concentration in brain after dosing; settings: 24 h; dosed: Perfluorooctanoic acid; 12 mg/kg; oral; Male; Harlan Sprague Dawley; remark: listed apart in the source
[20] = tested on: Rat; test: concentration in plasma after dosing; settings: dosed: 678-39-7, 40 mg/kg, iv, Female, Harlan Sprague-Dawley
[21] = tested on: Rat; test: concentration in kidney after dosing; settings: 12 h; dosed: Perfluorooctanoic acid; 80 mg/kg; oral; Female; Harlan Sprague Dawley
[22] = tested on: Rat; test: concentration in plasma after dosing; settings: dosed: Fluorotelomer alcohol 8+2, 12 mg/kg, oral, Male, Harlan Sprague Dawley
[23] = tested on: Rat; test: concentration in plasma after dosing; settings: dosed: Fluorotelomer alcohol 8+2, 12 mg/kg, oral, Male, Harlan Sprague Dawley; remark: listed apart in the source
[24] = tested on: Rat; test: concentration in plasma after dosing; settings: dosed: 678-39-7, 40 mg/kg, iv, Female, Harlan Sprague-Dawley; remark: listed apart in the source
[25] = tested on: Rat; test: concentration in kidney after dosing; settings: 12 h; dosed: Fluorotelomer alcohol 8+2; 80 mg/kg; oral; Female; Harlan Sprague Dawley
[26] = tested on: Rat; test: concentration in liver after dosing; settings: 1 h; dosed: Potassium Perfluorobutane Sulfonate; 20 mg/kg; oral; Male; Harlan Sprague Dawley
[27] = tested on: Rat; test: concentration in liver after dosing; settings: 6 h; dosed: Potassium Perfluorobutane Sulfonate; 20 mg/kg; oral; Male; Harlan Sprague Dawley
[28] = tested on: Rat; test: concentration in plasma after dosing; settings: 0.5 h; dosed: Potassium Perfluorobutane Sulfonate; 4 mg/kg; iv; Male; F344
[29] = tested on: Rat; test: concentration in plasma after dosing; settings: dosed: Potassium Perfluorobutane Sulfonate, 4 mg/kg, oral, Male, Harlan Sprague Dawley
[30] = tested on: Rat; test: concentration in kidney after dosing; settings: 1 h; dosed: Potassium Perfluorobutane Sulfonate; 20 mg/kg; oral; Male; Harlan Sprague Dawley
[31] = tested on: Rat; test: concentration in plasma after dosing; settings: dosed: Potassium Perfluorobutane Sulfonate, 4 mg/kg, oral, Male, Harlan Sprague Dawley; remark: listed apart in the source
[32] = tested on: Rat; test: concentration in plasma after dosing; settings: dosed: Potassium Perfluorobutane Sulfonate, 20 mg/kg, oral, Male, Harlan Sprague Dawley
[33] = tested on: Rat; test: concentration in plasma after dosing; settings: 1 h; dosed: Potassium Perfluorobutane Sulfonate; 4 mg/kg; iv; Female; Harlan Sprague-Dawley
[34] = tested on: human; test: concentration in expired air after dosing; settings: dosed: methyl tert-butyl ether, 15 mg, oral, male
Summary of the method: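 Sampling and analytical methods are those of each source and frequently went unreported. The concentration-versus-time and amount-versus-time points were compiled from published in vivo toxicokinetic studies and two structured collections. Most were digitised from plot screenshots with WebPlotDigitizer, with others copied from tables, in the reported units.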

COc1ccc(C(=O)c2ccccc2)c(O)c1 [2-Hydroxy-4-methoxybenzophenone]
Settings | concentration in plasma [µg/mL]
[1] | 0.411
[3] | 0.102
[4] | 0.902
[5] | 8.41
[7] | 11.5
[8] | 0.289
[10] | 0.468

concentration in plasma [µg/mL]
Settings | 0.25 h | 4 h | 10 h | 10 min
[2] | 0.453 | 0.019 | – | –
[6] | 0.0846 | 0.0162 | – | –
[9] | – | – | 0.0315 | 0.935

O=N[O-] [Nitrite]
Settings | concentration in plasma [µg/mL]
[11] | 8.5
[12] | 8.2
[14] | 2.9
[15] | 31.8

concentration in plasma [µg/mL]
Settings | 1 h | 2 h | 5 min
[13] | 3.1 | – | 12.6
[16] | 11.2 | 12.2 | –

O=C(O)C(F)(F)C(F)(F)C(F)(F)C(F)(F)C(F)(F)C(F)(F)C(F)(F)F [Perfluorooctanoic acid]
Settings | concentration in brain [ng/g] | concentration in kidney [ng/g] | concentration in liver [ng/g]
[17] | – | – | 1430
[18] | 1290 | – | –
[19] | 1210 | – | –
[21] | – | 67800 | –
[25] | – | 626 | –

Settings | concentration in plasma [ng/mL]
[20], 1 h | 2280
[20], 24 h | 58.8
[22], 48 h | 657
[22], 192 h | 424
[23], 48 h | 614
[23], 192 h | 399
[24], 0.75 h | 1470
[24], 12 h | 372

O=S(=O)([O-])C(F)(F)C(F)(F)C(F)(F)C(F)(F)F.[K+] [Potassium Perfluorobutane Sulfonate]
Settings | concentration in kidney [ng/g] | concentration in liver [ng/g] | concentration in plasma [ng/mL]
[26] | – | 110000 | –
[27] | – | 51600 | –
[28] | – | – | 12000
[30] | 22700 | – | –
[33] | – | – | 3410

Settings | concentration in plasma [ng/mL]
[29], 0.25 h | 3580
[29], 6 h | 11600
[31], 0.5 h | 6060
[31], 9 h | 5230
[32], 0.25 h | 30200
[32], 24 h | 1070

CC(C)(C)O [tert-butyl alcohol]
[34]
Settings | concentration in expired air [nmol/L]
0.163 h | 1.334
0.3286 h | 2.062
0.5019 h | 2.062
0.6649 h | 2.197
0.8305 h | 1.982
0.9909 h | 1.774
1.501 h | 1.665
1.995 h | 1.562
2.994 h | 1.49
3.99 h | 1.323
4.991 h | 1.366
5.99 h | 1.242
